The values below come from paper PMC5360466 (Hepatology (Baltimore, Md.), 2017).

Test [1] relates to RRV. The test can be described thus: RRV binding. The class given is cell-based. Particulars: for effect on RRV-cholangiocyte binding: peptides at varying concentrations, 4°C. In outline:
(§1)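 Confluent mouse or H69 cholangiocytes were pretreated with peptide (1 mM, or varying concentrations). Cells, medium and virus were chilled to 4°C, then inoculated and held 1 h at 4°C. Cells were washed twice and freeze/thawed twice. Bound virus (cell fraction) and unbound virus (washes plus inoculum) were titred by focus forming assay, and attached virus was expressed as % of inoculum. DGEA and GHRP peptides served as controls. Data are mean ± standard error, ANOVA.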

The test system of test [2] is TUCH. The test can be described thus: TUCH binding assay in mouse cholangiocytes. Particulars: mouse cholangiocytes pretreated with 1 mM peptide; Fig. 2A, 3B. It counts as cell-based, rotavirus, simian strain; mouse cholangiocytes. The procedure, abridged: as §1
The subject of test [3] is TUCH. The test can be described thus: TUCH viral yield in mouse cholangiocytes. The class given is cell-based, rotavirus, simian strain; mouse cholangiocytes. The conditions noted are these: mouse cholangiocytes pretreated with 1 mM peptide; Fig. 2B, 3C. The procedure, abridged:
(§2)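 Mouse or H69 cholangiocytes were pretreated with peptide in DMEM (1 mM, or varying concentrations) and infected at 4°C, then incubated 18 h at 37°C. Infectious yield was measured by focus forming assay: serial dilutions at 37°C for 14-16 h, acetone fixation, guinea pig anti-rotavirus IgG (1:1000), then FITC anti-guinea pig IgG (1:500), with foci counted by UV microscopy. DGEA and GHRP served as controls.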

Test [4] concerns Ro1845. The test can be described thus: Ro1845 binding assay in mouse cholangiocytes. It counts as cell-based, rotavirus, human strain; mouse cholangiocytes. The conditions noted are these: mouse cholangiocytes pretreated with 1 mM peptide; Fig. 2A, 3B. In outline:
as §1

The test system of test [5] is Ro1845. The test can be described thus: Ro1845 viral yield in mouse cholangiocytes. The class given is cell-based, rotavirus, human strain; mouse cholangiocytes. Particulars: mouse cholangiocytes pretreated with 1 mM peptide; Fig. 2B, 3C. The procedure, abridged: as §2
For test [6], the system named is RRV. The test can be described thus: RRV binding in siRNA-transfected mouse cholangiocytes. Particulars: 1 mM peptide, Fig. 8A. The class given is cell-based, rhesus rotavirus; mouse cholangiocytes.
Test [7] deals with RRV. The test can be described thus: RRV replication. It counts as cell-based. The conditions noted are these: for inhibition of RRV replication: mouse cholangiocytes pretreated with 1 mM peptide, Fig. 8D; for effect on RRV replication: mouse cholangiocytes pretreated with peptide, concentration not given, Fig. 4B. In outline:
as §2

For another test, the system named is rotavirus. The conditions noted are these: due to decreased viral entry; cited from earlier work.
Test [8] has as its system RRV. Particulars: negative control peptide; cited from earlier work.
Test [9] deals with RRV. The test can be described thus: Murine model of biliary atresia. It counts as in vivo, BALB/c mice. Particulars: bile ducts harvested 12 days after infection with RRV and peptide treatment; Fig. 5C.
The test system of test [10] is GRV. The test can be described thus: GRV binding assay in mouse cholangiocytes. The class given is cell-based, rotavirus, goat strain; mouse cholangiocytes. Particulars: mouse cholangiocytes pretreated with 1 mM peptide; Fig. 2A. In outline: as §1
In test [11] the test system is GRV. The test can be described thus: GRV viral yield in mouse cholangiocytes. It counts as cell-based, rotavirus, goat strain; mouse cholangiocytes. The conditions noted are these: mouse cholangiocytes pretreated with 1 mM peptide; Fig. 2B. The procedure, abridged:
as §2

Test [12] has as its system RRV. The test can be described thus: RRV binding assay in human cholangiocytes. It counts as cell-based, rhesus rotavirus; human cholangiocytes (H69). The procedure, abridged:
as §1

Test [13] relates to RRV. The test can be described thus: RRV replication in human cholangiocytes. The class given is cell-based, rhesus rotavirus; human cholangiocytes (H69). The procedure, abridged:
as §2

For test [14], the system named is GRV. The test can be described thus: GRV binding assay in H69 cells. It counts as cell-based, rotavirus, goat strain; human cholangiocytes (H69). The conditions noted are these: Fig. 6C. In outline:
as §1

The test system of test [15] is GRV. The test can be described thus: GRV viral yield in H69 cells. It counts as cell-based, rotavirus, goat strain; human cholangiocytes (H69). The conditions noted are these: Fig. 6D. In outline:
as §2

Test [16] has as its system TUCH. The test can be described thus: TUCH binding assay in H69 cells. The class given is cell-based, rotavirus, simian strain; human cholangiocytes (H69). The conditions noted are these: Fig. 6C. The procedure, abridged:
as §1

Test [17] has as its system TUCH. The test can be described thus: TUCH viral yield in H69 cells. The class given is cell-based, rotavirus, simian strain; human cholangiocytes (H69). Particulars: Fig. 6D. In outline: as §2
Test [18] has as its system Ro1845. The test can be described thus: Ro1845 binding assay in H69 cells. It counts as cell-based, rotavirus, human strain; human cholangiocytes (H69). Particulars: Fig. 6C. In outline: as §1
The subject of test [19] is Ro1845. The test can be described thus: Ro1845 viral yield in H69 cells. Particulars: Fig. 6D. It counts as cell-based, rotavirus, human strain; human cholangiocytes (H69). In outline:
as §2

Setting [20] is: mouse cholangiocytes pretreated with 1 mM peptide, versus serum-free media, Fig. 3B, 4C, 8C.
[21] abbreviates: mouse cholangiocytes pretreated with peptide, concentration not given, Fig. 4A.

“Also recorded” adds a separate entry of the source.

With DGEA [reference compound], the “effect on RRV binding” value in the test on RRV [1] (setting [20]) was “significantly inhibited”. In addition, the “RRV binding, percent of control (positive control)” value in the test with RRV [1] (mouse cholangiocytes, concentration not given, Fig. 1B) amounted to 61.40%. Moreover, the “effect on TUCH binding” value with TUCH [2] is on record as “significantly inhibited”. In addition, the “effect on TUCH replication / viral yield” value in the test with TUCH [3] is on record as “significantly inhibited”. The “effect on Ro1845 binding” value with Ro1845 [4] is on record as “significantly inhibited”. Further, in the test on Ro1845 [5], the “effect on Ro1845 replication / viral yield” value is “significantly inhibited”. The “peptide blocking of RRV binding in negative control siRNA cholangiocytes” value with RRV [6] was “remained sensitive to DGEA blocking”.

For the substance “FSGIKSTIDAAKSMATNVMKKFKK [reference compound]”, the “effect on RRV binding” value with RRV [1] (setting [20]) is “no effect”. For the same substance, the “inhibition of RRV replication” value in the test with RRV [7] was 42.43%. Also, the “viral replication in MA104 cells treated with peptide” value with rotavirus is on record as “reduced viral replication”.

On to GHRP, for which, in the test on RRV [8], the “ability to inhibit RRV binding” value was “no ability to inhibit RRV binding”.

Regarding ISRLY, the “effect on RRV binding” value with RRV [1] (setting [20]) is given as “maintained the ability to inhibit”.

With KTKIDRSTQISPNTLPD [reference compound], in the test on RRV [1] (setting [20]), the “effect on RRV binding” value was “no effect”. For the same substance, the “inhibition of RRV replication” value with RRV [7] is 54.50%. In addition, in the test with rotavirus, the “viral replication in MA104 cells treated with peptide” value was “reduced viral replication”.

On to MRTRVSGLY, for which the “effect on RRV binding” value in the test on RRV [1] (setting [20]) is recorded as “no effect”. Moreover, the “effect on TUCH binding” value in the test with TUCH [2] is “no effect”. The “effect on TUCH replication / viral yield” value with TUCH [3] is on record as “no effect”. For the same substance, the “effect on Ro1845 binding” value with Ro1845 [4] was “no effect”. The “effect on Ro1845 replication / viral yield” value in the test on Ro1845 [5] is “no effect”.

Turning to MRTRVSRLY, the “effect on RRV binding” value in the test with RRV [1] (setting [21]) is on record as “significantly inhibiting”. Moreover, the “effect on RRV replication” value in the test with RRV [7] is “significantly inhibiting”.

Take PTAAGV: the “effect on RRV-cholangiocyte binding” value with RRV [1] (mouse cholangiocytes, Fig. 1B) was “did not interfere”.

For SSASAW, in the test with RRV [1] (mouse cholangiocytes, Fig. 1B), the “effect on RRV-cholangiocyte binding” value is “did not interfere”. In the test on RRV [9], the “histology of extrahepatic bile ducts (hematoxylin and eosin)” value is reported as “complete obstruction of their bile ducts”.

In the case of TRTRVSRLY, the “effect on RRV binding” value in the test with RRV [1] (setting [20]) is on record as “significantly reduced”. For the same substance, the “inhibition of RRV binding compared with control” value in the test with RRV [1] (mouse cholangiocytes pretreated with 1 mM peptide, Fig. 2A) came out at 45.13%. Further, the “effect on RRV binding” value in the test with RRV [1] (setting [21]) is recorded as “significantly inhibiting”. In the test on RRV [7], the “inhibition of RRV replication” value is given as 44.53% and the “effect on RRV replication” value is “significantly inhibiting”. Further, in the test with GRV [10], the “inhibition of GRV binding compared with control” value worked out at 41.27%. Also, in the test with GRV [11], the “reduction of GRV viral yield, of control” value was 35.51%. Moreover, the “effect on TUCH binding” value in the test with TUCH [2] is “no effect”. Also, the “effect on TUCH replication / viral yield” value in the test on TUCH [3] is “no reduction in viral yield; also recorded: no effect”. The “effect on Ro1845 binding” value with Ro1845 [4] is on record as “no effect”. Moreover, in the test on Ro1845 [5], the “effect on Ro1845 replication / viral yield” value is “no reduction in viral yield; also recorded: no effect”. For the same substance, the “RRV binding to human cholangiocytes, of control” value in the test with RRV [12] (H69 cells, 1 mM peptide, Fig. 6A) came out at 65.9%. Also, in the test with RRV [12] (strain comparison, Fig. 6C), the “effect on RRV binding to H69 cells” value is recorded as “able to block”. For the same substance, the “RRV replication within human cholangiocytes, of control” value in the test on RRV [13] (H69 cells, 1 mM peptide, Fig. 6B) turned out to be 57.9%. In addition, in the test with RRV [13] (strain comparison, Fig. 6D), the “effect on RRV viral yield in H69 cells” value is given as “reduced viral yields”. Moreover, the “effect on GRV binding to H69 cells” value in the test with GRV [14] is given as “able to block”. In addition, the “effect on GRV viral yield in H69 cells” value in the test with GRV [15] is listed as “reduced viral yields”. Also, the “effect on TUCH binding to H69 cells” value in the test on TUCH [16] is “no effects”. Further, in the test on TUCH [17], the “effect on TUCH viral yield in H69 cells” value is given as “no decrease in yield”. Moreover, the “effect on Ro1845 binding to H69 cells” value in the test with Ro1845 [18] is given as “no effects”. The “effect on Ro1845 viral yield in H69 cells” value in the test on Ro1845 [19] is “no decrease in yield”. Besides, in the test on RRV [9], the “histology of extrahepatic bile ducts (hematoxylin and eosin)” value was “mild inflammation with a patent lumen”.

Regarding VRTRISGLY, in the test on RRV [1] (setting [20]), the “effect on RRV binding” value was “no effect”. Besides, the “effect on TUCH binding” value with TUCH [2] is “no effect”. Besides, the “effect on TUCH replication / viral yield” value with TUCH [3] was “no effect”. Besides, in the test on Ro1845 [4], the “effect on Ro1845 binding” value is “no effect”. In addition, in the test on Ro1845 [5], the “effect on Ro1845 replication / viral yield” value is recorded as “no effect”.

Turning to VSGLY, in the test with RRV [1] (setting [20]), the “effect on RRV binding” value is recorded as “unable to exhibit such inhibition”.

For the substance VSRAY, the “effect on RRV binding” value in the test on RRV [1] (setting [20]) is reported as “unable to exhibit such inhibition”.

Regarding VSRLA, the “effect on RRV binding” value with RRV [1] (setting [20]) is on record as “maintained the ability to inhibit”.

With VSRLY, the “effect on RRV binding” value in the test on RRV [1] (setting [20]) is on record as “maintained the ability to inhibit”.

For VVRLY, in the test on RRV [1] (setting [20]), the “effect on RRV binding” value is given as “unable to exhibit such inhibition”.
